Results as given in ChEMBL document CHEMBL3044819, “Structure-activity relationship in the interaction of substituted perinaphthenones with Mycosphaerella fijiensis” (J Agric Food Chem, 2009).
The source made the active and inactive calls. The rule behind the calls is not given here.

tested on: Pseudocercospora fijiensis; assay: Antifungal activity against Pseudocercospora fijiensis assessed as inhibition of mycelial growth under 12 hr photoperiod measured after 8 days; format: functional, organism-based
Method in brief: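 Microtiter well assay; inoculum adjusted to 2 × 10⁵ mycelial fragments/mL. Plates kept in an incubation chamber 1 m from white fluorescent tubes on a 12 h photoperiod. Mycelial growth was measured after 8 days, which is the logarithmic growth phase. IC₅₀ values were calculated from growth inhibition, with statistical analysis per Lazzaro et al. Benomyl and propiconazole were tested as reference fungicides.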

| Structure (SMILES) | growth inhibition (GI) |
| --- | --- |
| COc1ccc2c3c(cccc13)C(=O)C=C2 | inactive |
| O=C1C=C(O)c2cccc3cccc1c23 | inactive |
| O=C1C([N+](=O)[O-])=Cc2cccc3cccc1c23 | Active |
| COC1=CC(=O)c2cccc3cccc1c23 | inactive |
| O=C1C=Cc2c(O)ccc3cccc1c23 | inactive |
| O=C1C(O)=Cc2cccc3cccc1c23 | inactive |
| O=C1C(Cl)=Cc2cccc3cccc1c23 | Active |
| O=C1C=Cc2ccc(O)c3cccc1c23 | inactive |
| COc1ccc2cccc3c2c1C=CC3=O | inactive |
| O=C1C(Br)=Cc2cccc3cccc1c23 | Active |
| O=C1C=Cc2cccc3cccc1c23 | Active |
| COc1ccc2cccc3c2c1C=C([N+](=O)[O-])C3=O | Active |
| COC1=Cc2cccc3cccc(c23)C1=O | inactive |
